Laboratory results: ChEMBL document CHEMBL4014338, “Discovery of Small Molecules as Multi-Toll-like Receptor Agonists with Proinflammatory and Anticancer Activities” (J Med Chem, 2017)
Activity calls are given as the source filed them. No cut-off for these calls is given here.

These compounds were tested against Toll-like receptor 3 (Homo sapiens) (UniProt O15455) (assay: Agonist activity at human TLR3 expressed in HEK293 cells assessed as induction of NF-kB activation-mediated SEAP production at 25 uM after 24 hrs by HTS assay relative to control). Details: not given.
Format: cell-based
Outline: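 hTLR3 HEK293 SEAP reporter cells seeded at 5 × 10^4 cells/well for 24 h, exposed to 25 μM for 24 h. Supernatant SEAP detected with QUANTI-Blue (1 h, 37 °C, OD 620 nm). Activation normalized to untreated cells and expressed as fold change.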

Row | SMILES | fold change (FC)
1 | CC1(C)CC(O)c2cc(OCc3ccc(F)c(F)c3)c(OCc3ccc(F)c(F)c3)cc2O1 (stereo not given) | 0.95
2 | CC1(C)CC(=O)c2cc(OCc3ccc(F)c(F)c3)c(OCc3ccc(F)c(F)c3)cc2O1 | 1.22
3 | CC1(C)C=Cc2cc(OCc3ccc([N+](=O)[O-])c(F)c3)c(OCc3ccc([N+](=O)[O-])c(F)c3)cc2O1 | 1.24
4 | CC1(C)C=Cc2cc(OC(=O)c3ccc([N+](=O)[O-])cc3)c(OC(=O)c3ccc([N+](=O)[O-])cc3)cc2O1 | 1.65
5 | CC1(C)C=Cc2cc(O)c(OCc3ccc([N+](=O)[O-])cc3)cc2O1 | 1.17
6 | CC1(C)C=Cc2cc(OCc3ccc(F)c(F)c3)c(OCc3ccc(F)c(F)c3)cc2O1 | 0.99
7 | CC1(C)CC(O)c2cc(OCc3ccc([N+](=O)[O-])cc3)c(OCc3ccc([N+](=O)[O-])cc3)cc2O1 (stereo not given) | 2.5
8 | CC1(C)C=Cc2cc(OCc3ccccc3)c(OCc3ccccc3)cc2O1 | 1.09
9 | O=[N+]([O-])c1ccc(COc2cc3c(cc2OCc2ccc([N+](=O)[O-])cc2)OC2(C=C3)CCCC2)cc1 | 1.22
10 | O=[N+]([O-])c1ccc(COc2cc3c(cc2OCc2ccc([N+](=O)[O-])cc2)OC2(C=C3)CCCCCC2)cc1 | 1.07
11 | COc1cc2c(cc1OCc1ccc([N+](=O)[O-])cc1)C=CC(C)(C)O2 | 1.19
12 | CC1(C)CC(O)c2cc(OCc3ccc([N+](=O)[O-])c(F)c3)c(OCc3ccc([N+](=O)[O-])c(F)c3)cc2O1 (stereo not given) | 2.34
13 | CC1(C)C=Cc2cc(OCc3ccc([N+](=O)[O-])cc3)c(OCc3ccc([N+](=O)[O-])cc3)cc2O1 | 5.34
14 | COc1ccc(COc2cc3c(cc2OCc2ccc(OC)c(F)c2)C(=O)CC(C)(C)O3)cc1F | 1.08
15 | CC1(C)CC(=O)c2cc(OCc3ccc([N+](=O)[O-])cc3)c(OCc3ccc([N+](=O)[O-])cc3)cc2O1 | 1.76
16 | COc1ccc(COc2cc3c(cc2OCc2ccc(OC)c(F)c2)OC(C)(C)C=C3)cc1F | 1.06
17 | CC1(C)C=Cc2cc(OCc3ccc(C(F)(F)F)cc3)c(OCc3ccc(C(F)(F)F)cc3)cc2O1 | 0.99
18 | COc1ccc(COc2cc3c(cc2OCc2ccc(OC)c(F)c2)C(O)CC(C)(C)O3)cc1F (stereo not given) | 1.34
19 | CC1(C)C=Cc2cc(OCc3cccc([N+](=O)[O-])c3)c(OCc3cccc([N+](=O)[O-])c3)cc2O1 | 1.1
20 | CC1(C)CC(O)c2cc(OCc3ccc(C(F)(F)F)cc3)c(OCc3ccc(C(F)(F)F)cc3)cc2O1 (stereo not given) | 2.36
21 | CC1(C)CC(=O)c2cc(OCc3ccc(C(F)(F)F)cc3)c(OCc3ccc(C(F)(F)F)cc3)cc2O1 | 1.19
22 | O=[N+]([O-])c1ccc(COc2cc3c(cc2OCc2ccc([N+](=O)[O-])cc2)OC2(C=C3)CCCCC2)cc1 | 1
23 | CCC1(CC)C=Cc2cc(OCc3ccc([N+](=O)[O-])cc3)c(OCc3ccc([N+](=O)[O-])cc3)cc2O1 | 1.16
24 | CC1(C)C=Cc2cc(OCc3ccccc3[N+](=O)[O-])c(OCc3ccccc3[N+](=O)[O-])cc2O1 | 1.08
25 | CC1(C)CC(=O)c2cc(OCc3ccc([N+](=O)[O-])c(F)c3)c(OCc3ccc([N+](=O)[O-])c(F)c3)cc2O1 | 1.22

Each compound was assayed against Toll-like receptor 3 (Homo sapiens) (UniProt O15455) (assay: Agonist activity at human TLR3 expressed in HEK293 cells assessed as induction of NF-kB activation-mediated SEAP production at 30 uM after 24 hrs by HTS assay). Details: not given.
Format: cell-based
Outline: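 HTS in HEK293 cells stably expressing human TLR3 plus an NF-κB-inducible SEAP reporter, seeded at 20,000 cells/well and run in duplicate. Library compounds in DMSO at 30 μM final. Poly I:C 5 μg/mL served as positive control and cells + medium + DMSO as negative control. SEAP in supernatant read by QUANTI-Blue; assay quality judged by Z′ factor.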

Row | SMILES | Activity
26 | CC1(C)C=Cc2cc(OCc3ccc([N+](=O)[O-])cc3)c(OCc3ccc([N+](=O)[O-])cc3)cc2O1 | Active

Species: Homo sapiens
Test: Activation of NF-kB in HEK293 cells assessed as SEAP production at 30 uM after 24 hrs by HTS assay
Format: cell-based
Details: not given
Outline: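 hTLR3-transfected HEK293 cells carrying an NF-κB-inducible SEAP reporter, seeded at 20,000 cells/well in duplicate; library compounds in DMSO at 30 μM final. Poly I:C 5 μg/mL as positive control; cells + medium + DMSO as negative control. SEAP in supernatant read by QUANTI-Blue; hits ranked on RMS values.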

Row | SMILES | Activity
27 | CC1(C)C=Cc2cc(OCc3ccc([N+](=O)[O-])cc3)c(OCc3ccc([N+](=O)[O-])cc3)cc2O1 | inactive

What follows are compounds tested on HEK293 (assay: Cytotoxicity against HEK293 cells at 25 uM). Details: human, hek293, 25 µM.
Format: cell-based

Row | SMILES | Activity
28 | CC1(C)C=Cc2cc(OCc3ccc([N+](=O)[O-])cc3)c(OCc3ccc([N+](=O)[O-])cc3)cc2O1 | Non-Toxic

These compounds were tested against T1, Toll-like receptor 3 (Homo sapiens, UniProt O15455) (assay: Agonist activity at human TLR3 expressed in HEK293 cells assessed as induction of NF-kB activation-mediated SEAP production after 24 hrs by HTS assay). Details: not given.
T1 sequence (O15455 whole entry): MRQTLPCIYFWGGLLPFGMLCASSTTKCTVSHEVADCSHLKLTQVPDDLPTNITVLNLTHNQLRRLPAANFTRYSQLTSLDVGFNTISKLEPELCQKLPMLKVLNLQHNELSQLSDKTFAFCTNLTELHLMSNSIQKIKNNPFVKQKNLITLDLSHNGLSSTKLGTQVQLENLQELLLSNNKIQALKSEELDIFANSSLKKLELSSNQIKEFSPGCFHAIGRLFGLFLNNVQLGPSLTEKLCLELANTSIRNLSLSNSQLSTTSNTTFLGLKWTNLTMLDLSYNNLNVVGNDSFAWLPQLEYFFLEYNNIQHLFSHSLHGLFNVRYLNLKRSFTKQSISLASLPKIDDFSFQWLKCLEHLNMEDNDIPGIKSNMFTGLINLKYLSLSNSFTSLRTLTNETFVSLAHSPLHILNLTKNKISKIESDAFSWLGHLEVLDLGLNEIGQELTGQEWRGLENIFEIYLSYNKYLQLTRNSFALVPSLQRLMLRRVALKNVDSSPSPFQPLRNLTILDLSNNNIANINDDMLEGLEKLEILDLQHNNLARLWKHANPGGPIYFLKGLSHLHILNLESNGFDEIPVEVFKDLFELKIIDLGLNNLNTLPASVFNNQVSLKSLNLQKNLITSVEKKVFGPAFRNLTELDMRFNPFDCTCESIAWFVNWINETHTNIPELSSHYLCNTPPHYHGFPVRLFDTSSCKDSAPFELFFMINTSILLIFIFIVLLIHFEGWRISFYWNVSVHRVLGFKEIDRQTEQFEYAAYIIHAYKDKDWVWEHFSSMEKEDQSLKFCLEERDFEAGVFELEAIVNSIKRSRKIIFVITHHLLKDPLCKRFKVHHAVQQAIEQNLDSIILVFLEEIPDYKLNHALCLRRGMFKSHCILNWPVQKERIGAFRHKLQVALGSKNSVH
Format: cell-based
Outline: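 Stable HEK293 lines expressing a single hTLR plus a SEAP reporter, grown in DMEM/10% FBS with selective antibiotics. Seeded at 5 × 10^4 cells/well for 24 h at 37 °C, then treated 24 h. Supernatant mixed with QUANTI-Blue, 1 h at 37 °C, OD 620 nm. Cognate agonists: Pam3CSK4 (TLR2), poly I:C (TLR3), LPS (TLR4), FLA-BS (TLR5), R848 (TLR7). EC50 as mean ± SD.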

Row | SMILES | EC50
29 | CC1(C)CC(O)c2cc(OCc3ccc([N+](=O)[O-])cc3)c(OCc3ccc([N+](=O)[O-])cc3)cc2O1 (stereo not given) | 42.5 µM
30 | CC1(C)C=Cc2cc(OCc3ccc([N+](=O)[O-])cc3)c(OCc3ccc([N+](=O)[O-])cc3)cc2O1 | 22.3 µM
